Results as given in ChEMBL document CHEMBL4152210, “Design, synthesis, anti-lung cancer activity, and chemosensitization of tumor-selective MCACs based on ROS-mediated JNK pathway activation and NF-κB pathway inhibition” (Eur J Med Chem, 2018).
Active and inactive are the calls of the source. The rule behind the calls is not given here.

Key:
[1] = biological target: T1, Inhibitor of nuclear factor kappa-B kinase subunit beta (Homo sapiens) (UniProt O14920); experiment: Inhibition of cisplatin-induced IKK-beta phosphorylation in human A549 cells at 1 to 10 uM preincubated for 1 hr followed by cisplatin addition and measured after 24 hrs by Western blot analysis; format: cell-based
T1 sequence (whole entry): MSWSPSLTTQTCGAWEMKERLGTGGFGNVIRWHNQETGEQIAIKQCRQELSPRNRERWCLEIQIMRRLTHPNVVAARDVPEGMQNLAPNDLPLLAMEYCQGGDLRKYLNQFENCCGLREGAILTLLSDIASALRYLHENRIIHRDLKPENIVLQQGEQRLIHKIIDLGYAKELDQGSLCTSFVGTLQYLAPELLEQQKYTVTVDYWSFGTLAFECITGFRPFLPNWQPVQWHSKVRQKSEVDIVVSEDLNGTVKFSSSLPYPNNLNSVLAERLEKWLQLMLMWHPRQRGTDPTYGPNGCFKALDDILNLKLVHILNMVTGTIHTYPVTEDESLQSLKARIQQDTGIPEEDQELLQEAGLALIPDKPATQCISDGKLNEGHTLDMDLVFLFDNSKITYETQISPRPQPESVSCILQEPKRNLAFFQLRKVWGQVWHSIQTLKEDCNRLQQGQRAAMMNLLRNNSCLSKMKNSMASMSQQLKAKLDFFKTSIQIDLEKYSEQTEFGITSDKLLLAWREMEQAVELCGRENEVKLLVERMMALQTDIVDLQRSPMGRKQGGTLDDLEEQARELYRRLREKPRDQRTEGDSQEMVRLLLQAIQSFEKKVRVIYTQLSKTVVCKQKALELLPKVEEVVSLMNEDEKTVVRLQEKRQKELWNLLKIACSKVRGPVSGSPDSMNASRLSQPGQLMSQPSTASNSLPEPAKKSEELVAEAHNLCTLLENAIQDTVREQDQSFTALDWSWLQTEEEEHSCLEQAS
How it was run: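 A549 pretreated 1 h at 1, 5 or 10 µM, or with BMS345541 (20 µM), then exposed to cisplatin (20/3 µM) for 24 h. p-IKKβ assessed by western blot.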

NCI-H1975 = experiment: Cytotoxicity against human NCI-H1975 cells assessed as reduction in cell viability after 72 hrs by MTT assay; format: functional, cell-based; details: NCI-H1975, 72 h
How it was run: (§1)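 Cells in RPMI 1640 with 10% heat-inactivated FBS and penicillin/streptomycin at 37 °C, 5% CO2. Seeded at 4000 per well, adhered overnight, then exposed to graded compound concentrations in triplicate wells for 72 h. MTT (5 mg/mL stock) added for 4 h, dissolved in DMSO, A490 read. IC50 is the concentration reducing viability by 50% versus untreated control.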

[2] = biological target: T2, NF-kappa-B inhibitor alpha (Homo sapiens) (UniProt P25963); experiment: Inhibition of TNF-alpha induced IkappaBalpha degradation in human A549 cells at 10 uM pretreated with 5 mM NAC for 1 hr followed by compound addition and measured after 1 hr by Western blot analysis; format: cell-based
T2 sequence (whole entry): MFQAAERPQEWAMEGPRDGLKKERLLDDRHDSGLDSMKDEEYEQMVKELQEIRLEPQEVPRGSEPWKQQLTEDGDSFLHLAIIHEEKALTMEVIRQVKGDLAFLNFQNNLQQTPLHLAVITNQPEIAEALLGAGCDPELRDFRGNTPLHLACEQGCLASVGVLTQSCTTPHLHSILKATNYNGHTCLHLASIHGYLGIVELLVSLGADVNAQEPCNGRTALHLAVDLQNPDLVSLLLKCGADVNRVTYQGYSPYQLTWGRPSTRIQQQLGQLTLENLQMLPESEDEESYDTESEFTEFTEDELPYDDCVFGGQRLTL
How it was run: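 A549 preincubated 1 h at 1, 5 or 10 µM, or with BMS345541 (20 µM), then stimulated with TNFα (1 ng/mL) for 15 min. NAC arm: 5 mM NAC for 1 h, then 10 µM for 1 h. IκBα detected by western blot, GAPDH as loading control.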

A549 [3] = experiment: Antiproliferative activity against human A549 cells harboring IKKbeta at 6.67 to 60 uM after 24 hrs by MTT assay; format: functional, cell-based
How it was run: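 A549 (seeded 3 × 10^5 per well, overnight) transfected with IKKβ plasmid or empty vector using lipofectamine 2000 in serum-free medium for 6 h, then moved to 1640 with 10% FBS. Treated at 60, 20 or 6.67 µM for 24 h. MTT (5 mg/mL stock) added for 4 h, formazan dissolved in DMSO, absorbance read at 490 nm.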

A549 [4] = experiment: Chemosensitization activity in human A549 cells assessed as inhibition of clonogenic growth at 0.25 uM in presence of 0.74 uM cisplatin incubated for 2 days followed by replacement of growth media and measured after 8 days by crystal violet staining-based assay relative to control; format: functional
How it was run: (§2)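 A549 seeded at 1000 cells per well in 6-well plates, exposed to drug alone or combined with cisplatin or 5-Fu over a concentration series. Drug-containing medium replaced after 2 days. After a further 8 days, fixed with 1% methanol/1% formaldehyde and stained with 0.5% crystal violet. Percent inhibition at each concentration calculated relative to control.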

A549 [5] = experiment: Induction of apoptosis in human A549 cells assessed as increase in PARP level after 24 hrs by Western blot analysis; format: functional, cell-based
How it was run: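 A549 treated at 1, 5 or 10 µM, or with BMS345541 (20 µM), for 24 h. Cleaved PARP and Bax detected by western blot (10% SDS-PAGE, PVDF, 5% milk block, HRP secondary).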

A549 [6] = experiment: Cytotoxicity against human A549 cells assessed as reduction in cell viability after 72 hrs by MTT assay; format: functional, cell-based; details: A549, 72 h; how it was run: as §1
A549 [7] = experiment: Chemosensitization activity in human A549 cells assessed as inhibition of clonogenic growth at 1 uM in presence of 0.74 uM cisplatin incubated for 2 days followed by replacement of growth media and measured after 8 days by crystal violet staining-based assay relative to control; format: functional; how it was run: as §2
A549 [8] = experiment: Anticlonogenic activity against human A549 cells assessed as inhibition of clonogenic growth at 0.5 uM incubated for 2 days followed by replacement of growth media and measured after 8 days by crystal violet staining-based assay relative to control; format: functional; how it was run: as §2
A549 [9] = experiment: Chemosensitization activity in human A549 cells assessed as inhibition of clonogenic growth at 0.25 uM in presence of 9 uM cisplatin incubated for 2 days followed by replacement of growth media and measured after 8 days by crystal violet staining-based assay relative to control; format: functional; how it was run: as §2
A549 [10] = experiment: Induction of apoptosis in human A549 cells after 24 hrs by Annexin V-FITC/propidium iodide staining based flow cytometric analysis; format: functional, cell-based
How it was run: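 A549 treated 24 h at 1, 5 or 10 µM, with BMS345541 20 µM as control. Inhibitor arms pretreated 1 h with NAC (5 mM) or SP600125 (10 µM) before 10 µM. Cells harvested with EDTA-free trypsin, stained with FITC Annexin V and PI for 15 min at room temperature in the dark, analysed by flow cytometry.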

A549 [11] = experiment: Chemosensitization activity in human A549 cells assessed as inhibition of clonogenic growth at 1 uM in presence of 0.25 uM cisplatin incubated for 2 days followed by replacement of growth media and measured after 8 days by crystal violet staining-based assay relative to control; format: functional; how it was run: as §2

In the case of `COc1cc(/C=C2\CN(C)C/C(=C\c3cc(OC)c(OC)c(OC)c3)C2=O)cc(OC)c1OC`, the inhibition [1] is reported as “Active”, the IC50 (NCI-H1975) is reported as 1000 nM and the inhibition [2] is reported as “inactive”. The Activity (A549 [3]) was “inactive”, the “inhibition (INH)” value (A549 [4]) was 63% and the Activity (A549 [5]) was “Dose-dependent effect”. The IC50 (A549 [6]) was 1700 nM, the “inhibition (INH)” value (A549 [7]) was 97% and the inhibition at 0.5 µM (A549 [8]) was 18%. For the same compound, the “inhibition (INH)” value (A549 [9]) was 99%, the Activity (A549 [10]) was “Dose-dependent effect” and the “inhibition (INH)” value (A549 [11]) was 90%.
